The text below walks through data of ChEMBL document CHEMBL3046278, “Design, synthesis and antifungal/insecticidal evaluation of novel cinnamide derivatives” (2011).

Broadly, the inhibition is the change of the read-out against control, counted positive when it falls.

Common to all, as to format: functional
In test [1] the test system is Bursaphelenchus xylophilus. The test is described as follows: Nematicidal activity against Bursaphelenchus xylophilus assessed as mortality at 200 mg/L after 48 hr relative to control. The essentials: (§1)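 Compounds dissolved in acetone and diluted with distilled water to a 200 mg L-1 working solution. Distilled water served as blank, triplicate. Mortality counted at 24, 48 and 72 h, then corrected against the negative control with Abbott's formula.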

The next test concerns Sclerotinia sclerotiorum. The test is described as follows: Antifungal activity against Sclerotinia sclerotiorum assessed as inhibition of mycelium growth at 50 ug/ml relative to control. The gist of the method:
(§2)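 Mycelial growth inhibition on mycelial disks, compared with untreated control, using colony diameters: (control − treatment)/(control − disk diameter) × 100. Run twice, four replicates each.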

Test [2] has as its system Colletotrichum lindemuthianum. The test is described as follows: Antifungal activity against Colletotrichum lindemuthianum assessed as inhibition of mycelium growth at 50 ug/ml relative to control. The gist of the method:
as §2

The next test deals with Phytophthora nicotianae. The test is described as follows: Antifungal activity against Phytophthora parasitica assessed as inhibition of mycelium growth at 50 ug/ml relative to control. The essentials:
as §2

Test [3] concerns Bursaphelenchus xylophilus. The test is described as follows: Nematicidal activity against Bursaphelenchus xylophilus assessed as mortality at 200 mg/L after 24 hr relative to control. The gist of the method: as §1
For test [4], the system named is Bursaphelenchus xylophilus. The test is described as follows: Nematicidal activity against Bursaphelenchus xylophilus assessed as mortality at 200 mg/L after 72 hr relative to control. The essentials:
as §1

The test system of another test is Cytospora mali. The test is described as follows: Antifungal activity against Valsa mali assessed as inhibition of mycelium growth at 50 ug/ml relative to control. The gist of the method:
as §2

Another test relates to Botrytis cinerea. The test is described as follows: Antifungal activity against Botryotinia fuckeliana assessed as inhibition of mycelium growth at 50 ug/ml relative to control. The essentials: as §2
Another test has as its system Rhizoctonia solani. The test is described as follows: Antifungal activity against Rhizoctonia solani assessed as inhibition of mycelium growth at 50 ug/ml relative to control. The gist of the method: as §2

On to `CCc1ccc(/C(=C/C(=O)NCCc2ccc(O)cc2)c2ccnc(Cl)c2)cc1`, for which the Activity in test [1] came to 33.6%; in [3], 14.73%; in test [4], 43.97%. For the same compound, the inhibition at 50 µg/mL in the test with Sclerotinia sclerotiorum was 17%; in test [2], 24.6%; with Phytophthora nicotianae it was 28.2%; in the test on Cytospora mali, 24%; with Botrytis cinerea, 37%; in the test with Rhizoctonia solani it was 67.7%.
Take `Cc1ccc(/C(=C/C(=O)NCCc2ccc(O)cc2)c2ccnc(Cl)c2)cc1C`: the Activity in [1] came out at 14.86%; in test [3], 3.97%; in test [4] it was 23.99%. The inhibition at 50 µg/mL with Sclerotinia sclerotiorum is 44%; in test [2], 35.8%; in the test with Phytophthora nicotianae it was -18.5%; in the test on Cytospora mali, -6.3%; with Botrytis cinerea it was 54%; with Rhizoctonia solani, 91%.
For `Cc1ccc(/C(=C/C(=O)NCCc2ccc(O)cc2)c2ccnc(Cl)c2)c(C)c1`, the results for the Activity in [1], in test [3] and in [4] were 44.71%, 12.22% and 54.16%, respectively. Besides, the inhibition at 50 µg/mL in the test with Sclerotinia sclerotiorum is 27%; in test [2] it was 21.6%; in the test on Phytophthora nicotianae, -25%; in the test with Cytospora mali it was 26%; in the test on Botrytis cinerea it was 38%; with Rhizoctonia solani, 13.6%.
As to `CC(C)(C)c1ccc(/C(=C/C(=O)NCCc2ccc(O)cc2)c2ccnc(Cl)c2)cc1`, the Activity in test [1] is 27.76%; in test [3], 21.17%; in [4], 31.44%. The inhibition at 50 µg/mL in the test on Sclerotinia sclerotiorum was 29%; in test [2] it was 39.5%; in the test on Phytophthora nicotianae, -13.7%; in the test on Cytospora mali, -7.8%; in the test on Botrytis cinerea it was 50%; with Rhizoctonia solani, 9.03%.
As to `Cc1ccc(/C(=C/C(=O)NCCc2ccccc2)c2ccncc2)cc1`, the Activity in [1] turned out to be 14.86%; in [3], 9.34%; in test [4], 18.11%. In addition, the inhibition at 50 µg/mL with Sclerotinia sclerotiorum was 16%; in test [2], 32.8%; in the test with Phytophthora nicotianae it was -17.7%; in the test with Cytospora mali it was 36%; in the test on Botrytis cinerea it was 43%; with Rhizoctonia solani, 15.5%.
For `CCc1ccc(/C(=C/C(=O)NCCc2ccccc2)c2ccncc2)cc1`, the Activity in [1] was 8.23%; in test [3], 7.56%; in [4], 8.71%. For the same compound, the inhibition at 50 µg/mL stood at 45% in the test with Sclerotinia sclerotiorum; 37.3% in test [2]; 5.65% with Phytophthora nicotianae; 30% in the test on Cytospora mali; 48% with Botrytis cinerea; 9.68% in the test with Rhizoctonia solani.
Turning to `Cc1ccc(/C(=C/C(=O)NCCc2ccccc2)c2ccncc2)cc1C`, the figures for the Activity in [1], in test [3] and in test [4] were 47.67%, 28.7% and 49.07%, respectively. Besides, the inhibition at 50 µg/mL with Sclerotinia sclerotiorum is 2.7%; in test [2], 17.2%; in the test on Phytophthora nicotianae, -9.68%; in the test on Cytospora mali, 18%; in the test with Botrytis cinerea, 15%; in the test on Rhizoctonia solani, 3.87%.
Take `COc1ccc(CCNC(=O)/C=C(\c2ccncc2)c2ccc(C)c(C)c2)cc1OC`: the results for the Activity in test [1], in test [3] and in test [4] were 16.33%, 13.65% and 19.29%, respectively. Besides, the inhibition at 50 µg/mL in the test with Sclerotinia sclerotiorum was 11%; in test [2] it was 28.4%; in the test on Phytophthora nicotianae, -14.5%; in the test on Cytospora mali, 68%; in the test with Botrytis cinerea, 52%; in the test on Rhizoctonia solani, 5.81%.
On to `Cc1ccc(/C(=C/C(=O)NCCc2ccc(O)cc2)c2ccncc2)cc1`, for which the values for the Activity in [1], in test [3] and in [4] were 16.7%, 8.27% and 19.29%, respectively. Further, the inhibition at 50 µg/mL is 5.3% with Sclerotinia sclerotiorum; 28.4% in test [2]; -17.7% in the test on Phytophthora nicotianae; -2.3% in the test with Cytospora mali; 47% in the test on Botrytis cinerea; 10.3% with Rhizoctonia solani.
As for `Cc1ccc(/C(=C/C(=O)NCCc2ccc(O)cc2)c2ccncc2)cc1C`, the Activity in test [1] was determined as 22.6%; in test [3], 11.86%; in test [4], 32.22%. Besides, the inhibition at 50 µg/mL in the test with Sclerotinia sclerotiorum was 27%; in test [2] it was 38.8%; in the test with Phytophthora nicotianae, 14.5%; in the test with Cytospora mali it was -2.3%; with Botrytis cinerea it was 64%; in the test on Rhizoctonia solani, 16.1%.
Regarding `Cc1ccc(/C(=C/C(=O)NCCc2ccccc2)c2ccnc(Cl)c2)cc1`, the Activity was 28.13% in [1], 15.8% in [3] and 35.35% in test [4]. In addition, the inhibition at 50 µg/mL with Sclerotinia sclerotiorum was 37%; in [2], 59.7%; in the test with Phytophthora nicotianae, 24.4%; in the test on Cytospora mali, 48%; in the test on Botrytis cinerea, 44%; with Rhizoctonia solani, 93.9%.
Consider `Cc1ccc(/C(=C/C(=O)NCCc2ccccc2)c2ccnc(Cl)c2)c(C)c1`, for which the Activity in [1] stood at 24.44%; in test [3] it was 22.97%; in test [4], 27.91%. Further, the inhibition at 50 µg/mL with Sclerotinia sclerotiorum turned out to be 24%; in [2], 47%; with Phytophthora nicotianae it was 11.3%; with Cytospora mali, 31%; in the test with Botrytis cinerea it was 43%; in the test on Rhizoctonia solani, 4.52%.
In the case of `COc1ccc(/C(=C/C(=O)NCCc2ccccc2)c2ccnc(Cl)c2)cc1`, the Activity amounted to 38.82% in [1], 13.65% in [3] and 42.01% in [4]. Moreover, the inhibition at 50 µg/mL in the test with Sclerotinia sclerotiorum was 42%; in [2], 43.3%; in the test on Phytophthora nicotianae, -2.42%; in the test with Cytospora mali, -6.3%; in the test on Botrytis cinerea, 55%; in the test with Rhizoctonia solani, 13.6%.
Turning to `COc1ccc(CCNC(=O)/C=C(\c2ccnc(Cl)c2)c2ccc(C)c(C)c2)cc1OC`, the Activity in [1] came to 17.81%; in [3] it was 8.63%; in [4] it was 21.64%. The inhibition at 50 µg/mL with Sclerotinia sclerotiorum was found to be 28%; in [2], 23.9%; with Phytophthora nicotianae, 14.2%; in the test on Cytospora mali it was 36%; with Botrytis cinerea it was 33%; in the test on Rhizoctonia solani it was 23.8%.
Consider `COc1ccc(CCNC(=O)/C=C(\c2ccnc(Cl)c2)c2ccc(C)cc2C)cc1OC`, for which the Activity in test [1] is listed as 34.02%; in [3], 19.02%; in test [4], 38.09%. For the same compound, the inhibition at 50 µg/mL amounted to 68% in the test with Sclerotinia sclerotiorum; 42.5% in test [2]; 22.6% with Phytophthora nicotianae; 29% in the test with Cytospora mali; 40% in the test on Botrytis cinerea; 35.5% in the test on Rhizoctonia solani.
Take `COc1ccc(CCNC(=O)/C=C(/c2ccc(C(C)(C)C)cc2)c2ccnc(Cl)c2)cc1OC`: the Activity in [1] came out at 38.82%; in test [3] it was 4.33%; in test [4], 45.15%. Further, the inhibition at 50 µg/mL was 53% in the test on Sclerotinia sclerotiorum; 22.4% in [2]; -8.06% in the test on Phytophthora nicotianae; 18% in the test on Cytospora mali; 48% in the test on Botrytis cinerea; 14.8% in the test with Rhizoctonia solani.
Regarding `Cc1ccc(/C(=C/C(=O)NCCc2ccc(O)cc2)c2ccnc(Cl)c2)cc1`, the Activity in test [1] is listed as 12.65%; in test [3], 7.56%; in test [4], 14.2%. For the same compound, the inhibition at 50 µg/mL was 29% in the test on Sclerotinia sclerotiorum; 16.4% in test [2]; -18.5% in the test on Phytophthora nicotianae; 29% in the test with Cytospora mali; 33% in the test with Botrytis cinerea; 72.9% with Rhizoctonia solani.
With `CO/C=C(/C(=O)OC)c1ccccc1Oc1cc(Oc2ccccc2C#N)ncn1` [AZOXYSTROBIN], the inhibition at 50 µg/mL with Sclerotinia sclerotiorum is 100%; in the test on Phytophthora nicotianae, 37.9%; in the test on Cytospora mali it was 92%; in the test with Botrytis cinerea it was 80%; in the test on Rhizoctonia solani it was 89%.
Take `COC(=O)Nc1nc2ccccc2[nH]1` [CARBENDAZIM]: the inhibition at 50 µg/mL in the test with Sclerotinia sclerotiorum was determined as 100%; in [2], 82.1%; in the test on Phytophthora nicotianae it was 14.5%; with Cytospora mali, 100%; in the test on Botrytis cinerea, 38%; in the test with Rhizoctonia solani, 100%.
`N#Cc1c(Cl)c(Cl)c(Cl)c(C#N)c1Cl` [CHLOROTHALONIL]: the inhibition at 50 µg/mL in the test on Sclerotinia sclerotiorum was 70%; in the test with Phytophthora nicotianae, 63.7%; in the test with Cytospora mali it was 88%; in the test on Botrytis cinerea, 95%; in the test on Rhizoctonia solani it was 75.5%.
For `CC(C)(C)c1ccc(/C(=C/C(=O)N2CCOCC2)c2ccnc(Cl)c2)cc1` [PYRIMORPH], the inhibition at 50 µg/mL with Sclerotinia sclerotiorum amounted to 79%; in the test with Rhizoctonia solani, 97.2%.
